# Bioassay records from PubChem BioAssay.
# Hck-Nef inh = inhibitors of human Hck kinase activated by Nef. P08631. Recombinant Hck-YEEI plus Nef, Z-Lyte FRET kinase assay. inhibition, % at 20 µM. 0.68% of 220,000 active. AID 463187;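 active means Hck-Nef kinase inhibition above about 50%, limit read from the data; inactive means inhibition below that limit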;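 further: 0% = DMSO with Hck plus Nef and 100% = Hck alone without Nef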
# Target sequence (P08631 whole entry, looked up): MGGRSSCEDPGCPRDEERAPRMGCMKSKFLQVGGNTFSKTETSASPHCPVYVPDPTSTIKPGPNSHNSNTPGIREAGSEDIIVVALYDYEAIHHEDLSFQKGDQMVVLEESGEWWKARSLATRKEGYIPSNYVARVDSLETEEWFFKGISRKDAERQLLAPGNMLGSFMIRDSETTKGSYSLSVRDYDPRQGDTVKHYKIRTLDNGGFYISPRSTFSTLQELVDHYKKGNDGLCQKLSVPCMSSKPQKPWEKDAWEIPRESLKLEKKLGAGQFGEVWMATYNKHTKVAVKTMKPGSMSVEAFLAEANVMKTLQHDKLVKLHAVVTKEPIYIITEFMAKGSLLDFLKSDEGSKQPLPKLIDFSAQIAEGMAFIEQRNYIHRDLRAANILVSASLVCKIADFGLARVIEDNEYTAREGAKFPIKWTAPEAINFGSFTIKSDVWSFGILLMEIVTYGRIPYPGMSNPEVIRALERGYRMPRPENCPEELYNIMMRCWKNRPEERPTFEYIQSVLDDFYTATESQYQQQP
# pCIP destab = lowers stability of the mouse p/CIP coactivator protein; 0.01% of 290,000 active; decrease of EGFP signal, % at 10 µM; F442A p/CIP-EGFP cells, EGFP fluorescence, 16 h; Q05BA5;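 active means EGFP signal decrease of at least 30% at 10 µM or well 3 SD below plate mean, unless failing retest; inactive means the rest, including hits failing retest or dose response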
# Pemphigus Ab inh = human desmoglein-3 autoantibody binding inhibition. P32926. DSG3-coupled beads, scFv-anti-DSG3-GFP binding, flow cytometry; stronger effect = lower value. binding (percent of control), % at 10 µM. 0.48% of 310,000 active. AID 588358;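 active means binding more than 3 SD below its plate's average and above zero; inconclusive means below that plate limit but binding exactly zero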;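 further: hits lower antibody fragment binding to DSG3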
# Runt-CBFb FRET = inhibitors of human RUNX1 Runt domain binding to CBFb | Q01196+Q13951 | Cerulean-Runt/Venus-CBFb FRET ratio 530/480, 1 h | inhibition, % at 20 µM | 0.46% of 220,000 active;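 active means inhibition over about 50% at 20 µM in the single-dose screen, limit read from the data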;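 further: 0% = DMSO wells and 100% = excess unlabeled CBFb competitor control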
#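 Assay system: Cerulean-Runt domain fusion protein, energy donor; Signal: fluorescence energy transfer, 422 nm excitation, 530/480 nm emission; Timing: 1 h compound exposure, room temperature; Control set: unlabeled CBFb; Medium: Tris buffer pH 7.5 with salts and BSA; Compound: single test concentration of 20 µM, 1% DMSO final; Probe or stimulus: Venus-CBFb 100 nM.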
# RanGTP-Impb inh = inhibitors of RanGTP-importin-beta interaction, primary screen, biochemical, FRET, CFP-Ran, YFP-importin-beta, homogeneous | inhibition, % (test concentration not listed) | cell-free CFP-Ran/YFP-importin-beta FRET ratio | 1.1% of 300,000 active;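 active means more than half of the replicate wells show a fall in the fluorescence ratio signal beyond about 16%, limit read from the data, passing the limit was not always enough; inconclusive means exactly half of the replicate wells pass the set limit; inactive means fewer than half of replicates pass the limit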;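 further: 0% = DMSO wells and 100% = Ran loaded with GDP instead of GTP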
# Runt-SMMHC FRET = Runt domain-CBFb-SMMHC interaction inhibition; Q01196+Q13951; Cerulean-Runt/Venus-CBFb-SMMHC FRET ratio 530/480, 1 h; inhibition, % at 20 µM; 0.74% of 220,000 active; AID 1434;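 active means mean inhibition across duplicate retests at 20 µM reaching about 50%, limit read from the data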;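 further: 0% = DMSO wells and 100% = wells with excess untagged CBFb-SMMHC; inhibitors lower the FRET ratio by blocking Runt binding to CBFb-SMMHC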
# Active calls of the source: *; ? = inconclusive; . = no result given; ! = not active in a repeat. Compounds with a hit are over-represented: about 2.1% of the library has one in this group of screens.
SMILES,Hck-Nef inh,pCIP destab,Pemphigus Ab inh,Runt-CBFb FRET,RanGTP-Impb inh,Runt-SMMHC FRET
CCOC(=O)C1=C(C)N=C2SC=C(C)N2C1c1ccc(OC)cc1 (configuration not stated),17,2,109,23,10,60*
CN(CCOCCOc1ccc(Cl)cc1Br)Cc1ccccc1,-6,38*,102,1,-2,-3
CCN1C(=O)/C(=C/C=C2/CCCN2C)OC1=S,12,-4,89,3,1,125*
COc1cc2oc(-c3ccc(O)cc3)cc(=O)c2c(OC)c1O,8,6,96,44,4,9
C=C1CC(C(=O)N/N=C/c2ccccc2)C1,8,-2,.,-1,-4,-6
Cn1c(SCc2ccccc2F)nnc1-c1cnccn1,2,-17,99,-1,-1,-2
CCCCCNc1nc(NCCCO)c(C#N)c2c1CN(C)CC2,11,0,94,34,146*,79*
CC(CC(=O)c1ccccc1)=NCC(O)CN=C(C)CC(=O)c1ccccc1 (configuration not stated),.,.,98,.,.,.
COc1ccc(CCNC(=O)CCc2cc(OC)c(OC)c(OC)c2)cc1OC,.,-6,106,.,0,.
Cc1ccc(C(=O)NC(=S)NCC(=O)c2ccccc2)cc1,-1,-1,-20*,2,3,-3
O=C(OCC(=O)N1CCN(C(=O)c2ccco2)CC1)c1cc(-c2ccco2)nc2ccccc12,6,-2,91,3,-4,-11
COc1cc(-n2c(N)c(C(=O)NCc3ccco3)c3nc4ccccc4nc32)cc(OC)c1OC,3,-9,96,4,12,-7
CC1=Nc2ccccc2/C1=C\c1nc(-c2ccccc2)oc1O,3,-16,.,-18,-1,-26
COc1cc2nc(N3CCN(C(=O)c4ccco4)CC3)nc(N)c2cc1OC,2,0,117,0,25*!,-1
C[C@H](O)[C@@H]1C(=O)N2CCc3ccc(N4CCN(C)CC4)cc3[C@@H]2C[C@@H]1N(C)C(=O)c1ccc(C#N)cc1,.,.,98,.,.,.
COCCCNC(CC(=O)Nc1cc(C)cc(C)c1)C(=O)O (configuration not stated),.,.,99,.,-1,.
CCOC(=O)c1cc2c(=O)n3ccccc3nc2n(CCOC)c1=NC(=O)c1ccncc1,48,-11,102,62*,96*,63*
COc1nc(NCCc2ccc(OC)c(OC)c2)nc(OC)n1,2,-3,.,0,6,3
CCN1CC=C2C(C#N)=C(N)C(C#N)(C#N)[C@H](c3cccc(OC)c3OC)[C@H]2C1,18,-22,101,41,.,62*
Cc1ccc(S(=O)(=O)N2CCN(C(=O)COC(=O)C3CCC3)CC2)c(C)c1,.,.,122,.,-1,.
O=C(O)c1c2c(nc3ccccc13)/C(=C/c1c(F)cccc1F)CCC2,.,8,123,.,75*,.
N#CC(C#N)=C1C=C2C=C(N3CCOCC3)CCC2CC1 (configuration not stated),16,-971,320,20,-2,86*
O=C(COC(=O)c1c2c(nc3ccccc13)/C(=C/c1ccco1)CC2)NC1CCCC1,0,1,109,17,-131,.
COc1ccc(N=Cc2nc(-c3ccco3)oc2O)cc1,-1,-4,.,1,20*,5
CCCc1cc(=O)oc2cc(OCC(=O)N3CCOCC3)c(Cl)cc12,.,-15,106,.,3,.
SMILES,Hck-Nef inh,pCIP destab,Pemphigus Ab inh,Runt-CBFb FRET,RanGTP-Impb inh,Runt-SMMHC FRET
COc1cccc(C(=O)Nc2nc3c(s2)CN(C)CC3)c1,3,-17,114,.,9,87*
CC1CCN(S(=O)(=O)c2cn(CC(=O)Nc3cccc(C#N)c3)cn2)CC1,.,-1,.,.,-1,.
Cc1nc(Oc2ccccc2)c2ccccc2n1,4,-6,94,0,6,0
COc1cc(CN2CCN(CCCc3ccccc3)CC2CCO)cc(OC)c1 (configuration not stated),.,-9,106,.,27*,.
Cc1ccccc1NC(=O)Cc1nc(COC(=O)c2cccc([N+](=O)[O-])c2)cs1,.,-5,78*,.,?,.
Cc1nc(NS(=O)(=O)c2ccccc2)sc1NC(=O)Nc1ccc(Cl)cc1,29,-4,97,14,-2,3
Cc1oc2c(CN(C)C)c(O)ccc2c(=O)c1-c1cscn1,0,-8,98,0,?,2
CC(=O)Oc1c(-c2ccco2)oc2ccccc2c1=O,-118,-6,98,20,13,92*
O=C(NCc1ccccc1F)c1ccc2c(c1)OCO2,-1,-1,99,1,16*,1
COc1ccc(NCC(=O)N/N=C2\CCc3ccccc32)cc1,-9,-22,106*,-2,0,-2
COc1ccc(CNC(=O)C[C@H]2C[C@H](C(=O)N3CCCCC3)[C@@]3(C)c4[nH]c5cc(CCC(=O)N(C)C)ccc5c4CCN3C2=O)cc1OC,.,.,102,.,.,.
COc1cc(/C=C(\C#N)c2nc3ccccc3[nH]2)c([N+](=O)[O-])cc1OCc1ccccc1,0,-10,95,38,9,83*
CC[C@H](C)/C=C(C)/C=C/C1=CC2=CC(=O)[C@]3(C)OC(=O)[C@@H](C(C)=O)[C@@H]3C2=CO1,-47,-21,97,8,55*,85*
O=c1cc(-c2ccccc2)nc(Sc2ccc([N+](=O)[O-])cc2[N+](=O)[O-])[nH]1,.,.,81*,.,0,.
COc1ccc(-c2c(C#N)c(N)nc3c2CCC3)cc1,10,-5,100,45,-6,97*
COC(=O)CCNC(=O)CCc1ccc(S(=O)(=O)N2CCCCCC2)cc1,.,.,100,.,.,.
COc1ccc(OC)c(CN2CCN(C(=O)c3ccc(S(=O)(=O)Nc4ccccc4F)cc3)CC2)c1,.,.,102,.,.,.
O=C(CSc1nc2nn(-c3ccccc3)c(=O)c-2c2n1CCCCC2)Nc1ccc(F)c(F)c1,.,.,-12*,.,.,.
COc1cc(C2c3cc4c(cc3CC3COC(=O)N32)OCO4)cc(OC)c1OC (configuration not stated),.,.,87,.,.,.
FC(F)(F)c1cnc(Sc2ncn[nH]2)c(Cl)c1,-20,4,100,2,-1,-1
COc1ccc(N=CC=C2OC(C)(C)C(C)(C)O2)cc1OC,15,-5,100,4,15*,-4
COc1ccc(-c2csc3ncnc(N4CCN(S(=O)(=O)c5ccc(C)cc5)CC4)c23)cc1,.,.,69*,.,-3,.
Cc1cc(-c2nc3cccnc3s2)ccc1NS(=O)(=O)c1ccc2c(c1)OCCO2,71*,21,98,102*,71*,119*
CCCN(C(=O)c1cccs1)c1nnc(-c2ccncc2)s1,3,18,78*,-2,0,1
C#Cc1ccc([C@@H]2C=C(C(=O)OCC=C)O[C@H](OCc3ccc(CO)cc3)C2)cc1,30,-7,101,-7,-2,-6
N#Cc1ccc(NC(=O)COC(=O)c2cccnc2Cl)cc1,.,.,94,.,.,.
CC(C)Cc1nnc(NC(=O)CCC(=O)N2CCN(c3ccccc3F)CC2)s1,.,-5,95,.,154*,.
C=CCOc1ccc(C(=O)O)cc1Cl,.,14,106,.,-1,.
CCN1C[C@@H]2[C@@H]3C(=O)N(Cc4ccccc4)C(=O)[C@@H]3[C@](Cc3ccccc3)(C1=O)N2C(=O)c1ccc(C)cc1,.,.,106,.,.,.
